# A selection: hits, their analogues and other compounds. The true share with any hit is near 3.1%.
# EWS-Fli block = EWS/Fli-driven NR0B1 reporter inhibitors, primary screen, A673 cells, NR0B1 luciferase, luminescence, MLPCN library; viability-normalised; 350,000 compounds, 0.67% hits; inhibition, % at 12.6 µM;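 active means mean inhibition of at least 50% after viability correction, with every replicate also passing that limit; inconclusive means mean reaches 50% but only one of two replicates passes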;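 further: firefly luciferase signal divided by Alamar Blue viability fluorescence both relative to DMSO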
# HIV Env fusion = inhibitors of HIV-1 Env-driven cell-cell fusion, primary screen, HeLa-JRFL effector, CEM21 target cells, luciferase. 360,000 compounds, 1.1% hits. inhibition, % at 12.3 µM;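 active means mean replicate inhibition score of at least 50 and every replicate individually at or above 50; inconclusive means only one of the two criteria met; inactive means mean below 50 and not all replicates reaching 50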;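 further: 0% = plate neutral controls and 100% = maraviroc near 300 nM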
# FN deposition inh = inhibitors of fibronectin matrix deposition, primary screen, AH1F cells, Alexa488-fibronectin fluorescence, plate reader; AH1F fibroblasts, overnight; inhibition, % at 12.6 µM; 350,000 compounds, 0.086% hits; AID 743247, 2014;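 active means mean inhibition across replicates of 30% or more, regardless of how many single replicates reach that level; inconclusive means mean under 30% yet at least half of replicates reach 30%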;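 further: positive control wells lacked labelled fibronectin entirely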
#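 Assay system: AH1F fibroblasts assembling fluorescent fibronectin matrix; Amount: 10000 AH1F cells per well; Buffer or medium: DMEM, 2% serum; Probe or stimulus: Alexa488-fibronectin, 24 nM final in well; Doses: single compound dose, delivered by pin transfer; Incubation: 1 h adhesion, overnight exposure; Measured by: fluorescence 485/525 nm; Read-out: fibronectin deposition inhibition.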
# FGF22 binding = binders of human FGF22 protein, primary screen, FGF22 synaptogenesis inhibitor project, biophysical, thermal shift, single point; Fibroblast growth factor 22 (Homo sapiens), Q9HCT0; recombinant FGF22 thermal shift, SYPRO orange fluorescence; percent of sucrose octasulfate shift, DMSO zero; 340,000 compounds, 1.5% hits; activity (Tm shift, normalised), % at 9.99 µM;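 active means mean Tm shift, scaled 0 neutral to 100 positive control, at about 1.3% or above, every replicate too, limit read from the data; inconclusive means no clear call, values can overlap the other calls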
# Target sequence (Q9HCT0 whole entry, looked up): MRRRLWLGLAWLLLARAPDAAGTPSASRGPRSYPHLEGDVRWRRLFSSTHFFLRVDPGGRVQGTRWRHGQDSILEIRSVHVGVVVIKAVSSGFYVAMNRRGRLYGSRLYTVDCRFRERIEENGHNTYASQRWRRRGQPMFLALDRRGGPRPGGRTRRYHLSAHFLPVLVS
# PGC1a acetyl inh = inhibitors of PGC1a acetylation signal, primary screen, cell-based, U2OS, AlphaScreen, inhibitor mode; AlphaScreen anti-acetyl-lysine; with virally co-expressed GCN5 acetyltransferase; inhibition, % at 15.6 µM; 350,000 compounds, 0.17% hits;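 active means every replicate shows inhibition of at least 40%; inconclusive means mean inhibition at least 40% but some replicate below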;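 further: 0% = neutral control wells and 100% = positive control wells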
# PAX8 reporter = inhibitors of PAX8-driven TPO luciferase reporter, primary screen, RMG-I cells, single concentration | SteadyGlo, 24 h | inhibition, % at 12.6 µM | 360,000 compounds, 1.2% hits | AID 652154, 2013;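 active means mean replicate inhibition at least 60% with every replicate also reaching 60%; inconclusive means only one of the two criteria is met; inactive means mean below 60% and not all replicates reaching 60%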;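 further: luciferase light reporting Pax8 driven TPO promoter activity; plate controls were median of neutral control wells for no effect and mitoxantrone controls for full effect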
# Starred values were filed as active, the others as inactive; ? = inconclusive; / = no result given; ! = a repeat was not active; [ ] = remark or other dose.
SMILES,EWS-Fli block,HIV Env fusion,FN deposition inh,FGF22 binding,PGC1a acetyl inh,PAX8 reporter
O=C(c1ccccc1F)N1CCCC(c2ccccc2)C1 (stereo unspecified),8,/,8,0,-10,67*
CCOc1c2ccc(C(=O)N[C@H](C)C3CCCCC3)cc2nn1CCOC,18,/,-2,44*,12,2
NC(=O)CC(NC(=O)c1ccccc1)c1ccc(N2CCC(Cc3ccccc3)CC2)c([N+](=O)[O-])c1 (stereo unspecified),22,87*,0,0,10,12
Cc1ccccc1NC(=O)C(Cl)=C(Cl)Cl,17,39,8,0,-23,94*
Cc1cc(C)nc(NS(=O)(=O)c2ccc(NC(=O)c3cc(-c4ccccc4)nc4ccccc34)cc2)n1,6,/,-9,0,/,37
Cc1nn(Cc2ccc(Cl)c(Cl)c2)c(C)c1NC(=O)c1noc2c1CCCCC2,/,56*,-19,/,-2,/
C[C@@H]1CCCCO[C@@H](CN(C)S(=O)(=O)c2cccs2)[C@H](C)CN([C@@H](C)CO)C(=O)c2cc(NC(=O)Nc3ccc(C(F)(F)F)cc3)ccc2O1,-6,26[16.7 µM],/,0,11,65*
O=C(c1cccc(F)c1)N1CCCCN2[C@H](C1)[C@@H](c1ccc(-c3ccc(F)cc3)cc1)[C@@H]2CO,-13,/,/,0,3,65*
COC(=O)c1cnc(Oc2ccc(NC(=O)NC(=O)c3c(F)cccc3Cl)cc2)cc1C(F)(F)F,51*,-62,-4,0,-4,31
COc1ccc(C(=S)N2CCN(c3cccc(Cl)c3)CC2)c(OC)c1,56*,-77,16,0,-30,35
COc1ccc(/C=N/NC(=O)c2cccc(NC(C)=O)c2)c(OC)c1,4,0,-14,43*,11,17
O=C(/C=C/c1ccc(Br)cc1)c1ccc(NC(=O)c2ccco2)cc1,/,-30,/,/,/,-25
CCNC(=O)C[C@@H]1CC[C@H]2[C@@H](COc3ccc(NC(=O)Nc4ccccc4Cl)cc3C(=O)N2C)O1,6,/,-14,0,0,5
Cc1nnc(SCc2cc([N+](=O)[O-])cc3c2OCOC3)n(N)c1=O,0,10,9,43*,-11,14
O=C(NN=C1CCCC1)c1[nH]c2ccc(Br)cc2c1-c1ccccc1,16,-1,12,0,/,0
C[C@@H]1CN([C@H](C)CO)S(=O)(=O)c2ccc(C#Cc3cccc(F)c3)cc2O[C@@H]1CN(C)C(=O)CN1CCOCC1,9,81*!,3,0,6,13
COc1ccc(-c2cc(C(F)F)n3ncc(C(=O)Nc4cc(C)on4)c3n2)cc1,-7,-26,-6,43*,/,7
C[C@H](CO)N1C[C@H](C)[C@@H](CN(C)CC2CC2)Oc2ccc(NS(C)(=O)=O)cc2CC1=O,1,58*[16.7 µM],/,0,4,-16
C[C@H](CO)N1C[C@H](C)[C@H](CN(C)Cc2ccc(C(F)(F)F)cc2)OCCCC[C@H](C)Oc2ccc(NC(=O)Nc3ccc4c(c3)OCO4)cc2C1=O,13,69*[16.7 µM],/,-1,-10,96*
O=C(C[C@@H]1C[C@@H]2c3cc(NC(=O)NC4CCCC4)ccc3O[C@@H]2[C@H](CO)O1)NC1CCCC1,0,11[16.7 µM],-4,0,3,-9
O=c1cc(-c2ccccc2)[nH]c2cc(Cl)ccc12,59*,-146,2,0,/,15
CCN(CCn1cccn1)C(=O)CCc1nnc(CCc2ccccc2OC)o1,12,1,7,44*,14,23
Cc1ccccc1CN1C(=O)c2ccccc2C1c1nnnn1-c1ccc2c(c1)OCCO2 (stereo unspecified),61*,-159,-3,0,/,25
COc1ccc(NC(=O)N(C)C[C@H]2OCCCC[C@H](C)Oc3ccc(NS(=O)(=O)c4ccc(C)cc4)cc3C(=O)N([C@H](C)CO)C[C@@H]2C)cc1,10,-114[16.7 µM],8,/,7,6
O=C(Oc1c(-c2ccccc2)oc2ccccc2c1=O)c1ccccc1,/,-1,4,/,12,/
SMILES,EWS-Fli block,HIV Env fusion,FN deposition inh,FGF22 binding,PGC1a acetyl inh,PAX8 reporter
C[C@@H]1CCCCO[C@@H](CN(C)S(=O)(=O)c2ccc(Cl)cc2)[C@H](C)CN([C@H](C)CO)C(=O)c2cc(NC(=O)Cc3ccccc3)ccc2O1,15,-10[16.7 µM],/,0,-3,62*
C/C=C1\COC(C(=O)NCc2cccc(OC)c2OC)(C(F)(F)F)C=C1C=C1CCCCC1 (stereo unspecified),19,71*,-17,0,-31,16
O=C(O)c1ccc(Oc2ccc(C(F)(F)F)cn2)cc1,2,-16,3,0,-9,4
Cc1cc(=O)[nH]c(/N=C(\N)Nc2ccc3c(c2)OCCO3)n1,-1,10,-6,44*,7,3
C[C@@H]1CCCCO[C@H](CN(C)Cc2ccc(C(F)(F)F)cc2)[C@H](C)CN([C@H](C)CO)C(=O)c2cc(NS(C)(=O)=O)ccc2O1,1,30[16.7 µM],/,0,0,13
COc1ccccc1N(CC(=O)N(c1ccccc1)C(C)C)S(=O)(=O)c1cccs1,9,28,/,0,-10,8
COc1ccc(-c2[nH]ncc2-c2ccc3c(c2)OCCO3)c(O)c1,/,/,/,/,53*,/
CCCC#Cc1ccc2c(c1)O[C@H](CN(C)S(=O)(=O)c1cccc(OC)c1)[C@H](C)CN([C@H](C)CO)S2(=O)=O,17,38[16.7 µM],-11,1,-5,21
COc1ccc(NC(=O)Nc2ccc3c(c2)C(=O)N([C@H](C)CO)C[C@@H](C)[C@H](CN(C)Cc2ccc(-c4ccccc4)cc2)O3)cc1,6,/,/,0,5,/
O=C(Nc1nnc(SCc2ccc(F)cc2)s1)C1CC(=O)N(c2ccc3c(c2)OCCO3)C1 (stereo unspecified),/,17,/,/,/,1
C[C@@H]1CN([C@H](C)CO)C(=O)Cc2cc(NC(=O)Cn3cnnn3)ccc2O[C@H]1CN(C)C(=O)NC1CCCCC1,-1,-9[16.7 µM],0,0,-4,-27
COCC(=O)Nc1c(C(=O)Nc2ccccc2OC)oc2ccccc12,/,-56,1,/,-1,/
COc1ccc(-c2cc(C)no2)cc1S(=O)(=O)N(C)c1cccc(C)c1,/,7,0,0,-29,7
CN(C)c1ccc2c(c1)[C@@H]1C[C@@H](CC(=O)NCc3ccc(Oc4ccccc4)cc3)O[C@@H](CO)[C@@H]1O2,51*,-212[16.7 µM],-53,0,0,86*

# Compound activity deposited in PubChem by Broad Institute.
